Holding throughout (type): ADME
Data set [1] can be described thus: Drug metabolism in human intestine microsomes assessed as estriol-17-glucuronide formation after 15 to 60 mins by Michaelis-Menten equation analysis in presence of UDPGA. The gist of the method:
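Pooled human intestine microsomes (6 donors), 0.5 or 10 µg, with alamethicin at 5% of total protein. Incubated with 50 mM phosphate pH 7.4, 10 mM MgCl₂, 5 mM UDPGA and 10% DMSO for 15–60 min at 37°C. Each glucuronide regioisomer quantified by HPLC, in triplicate, with substrate consumption at or below 10%.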

The target of data set [2] is T1, UDP-glucuronosyltransferase 2B15 (Homo sapiens, UniProt P54855).
T1 sequence (P54855 whole entry): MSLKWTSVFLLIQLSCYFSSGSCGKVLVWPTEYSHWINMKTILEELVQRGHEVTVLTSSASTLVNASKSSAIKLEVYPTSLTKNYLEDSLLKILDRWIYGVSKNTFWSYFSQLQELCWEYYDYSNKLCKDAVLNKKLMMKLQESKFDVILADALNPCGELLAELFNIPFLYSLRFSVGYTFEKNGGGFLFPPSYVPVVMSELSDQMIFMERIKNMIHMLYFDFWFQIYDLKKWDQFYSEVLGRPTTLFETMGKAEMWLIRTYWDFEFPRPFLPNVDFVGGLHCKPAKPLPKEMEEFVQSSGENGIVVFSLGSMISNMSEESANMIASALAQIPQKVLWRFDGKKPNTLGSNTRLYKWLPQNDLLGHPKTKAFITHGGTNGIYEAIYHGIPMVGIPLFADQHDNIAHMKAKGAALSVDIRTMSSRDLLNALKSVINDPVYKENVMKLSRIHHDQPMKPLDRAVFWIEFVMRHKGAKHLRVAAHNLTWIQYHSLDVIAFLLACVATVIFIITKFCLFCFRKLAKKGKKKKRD
In words: Drug metabolism assessed as recombinant human C-terminal […]-mediated 16-epiestriol-3-glucuronide formation after 15 to 60 mins by Michaelis-Menten equation analysis in presence of UDPGA. As to conditions: recombinant enzyme.

Data set [3] has as its target T2, UDP-glucuronosyltransferase 2A1 (Homo sapiens, UniProt P0DTE4).
T2 sequence (P0DTE4 whole entry): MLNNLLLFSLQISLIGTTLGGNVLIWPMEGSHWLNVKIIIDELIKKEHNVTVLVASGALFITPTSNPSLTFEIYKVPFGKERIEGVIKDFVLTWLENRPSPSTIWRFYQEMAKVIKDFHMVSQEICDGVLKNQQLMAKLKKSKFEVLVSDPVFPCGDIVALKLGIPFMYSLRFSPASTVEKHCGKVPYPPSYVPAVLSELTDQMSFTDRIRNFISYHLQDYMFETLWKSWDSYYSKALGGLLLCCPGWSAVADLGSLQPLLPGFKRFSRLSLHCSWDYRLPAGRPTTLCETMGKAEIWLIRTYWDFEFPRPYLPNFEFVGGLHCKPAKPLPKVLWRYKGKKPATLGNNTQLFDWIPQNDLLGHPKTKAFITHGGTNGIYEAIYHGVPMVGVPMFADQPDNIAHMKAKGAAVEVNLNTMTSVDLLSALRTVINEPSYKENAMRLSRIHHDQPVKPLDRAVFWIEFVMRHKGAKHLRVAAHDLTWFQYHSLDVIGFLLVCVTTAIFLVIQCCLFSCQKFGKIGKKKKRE
Put plainly: Drug metabolism assessed as recombinant human C-terminal His-tagged UGT2A1-mediated 16-epiestriol-17-glucuronide formation at 200 uM after 15 to 60 mins by HPLC analysis in presence of UDPGA. Conditions: recombinant enzyme. Put shortly: (§1)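 Screening at a single substrate concentration of 200 μM, in triplicate. The reaction used 5 or 50 µg of UGT-enriched insect cell membranes in 50 mM phosphate pH 7.4 with 10 mM MgCl₂ and 5 mM UDPGA, 10% final DMSO. Incubation was 15–60 min at 37°C. Perchloric acid stopped the reaction and supernatants were analysed by HPLC. Controls lacked UDPGA. Rates were normalized to relative UGT expression level.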

The target of data set [4] is T3, UDP-glucuronosyltransferase 1A1 (Homo sapiens, UniProt P22309).
T3 sequence (P22309 whole entry): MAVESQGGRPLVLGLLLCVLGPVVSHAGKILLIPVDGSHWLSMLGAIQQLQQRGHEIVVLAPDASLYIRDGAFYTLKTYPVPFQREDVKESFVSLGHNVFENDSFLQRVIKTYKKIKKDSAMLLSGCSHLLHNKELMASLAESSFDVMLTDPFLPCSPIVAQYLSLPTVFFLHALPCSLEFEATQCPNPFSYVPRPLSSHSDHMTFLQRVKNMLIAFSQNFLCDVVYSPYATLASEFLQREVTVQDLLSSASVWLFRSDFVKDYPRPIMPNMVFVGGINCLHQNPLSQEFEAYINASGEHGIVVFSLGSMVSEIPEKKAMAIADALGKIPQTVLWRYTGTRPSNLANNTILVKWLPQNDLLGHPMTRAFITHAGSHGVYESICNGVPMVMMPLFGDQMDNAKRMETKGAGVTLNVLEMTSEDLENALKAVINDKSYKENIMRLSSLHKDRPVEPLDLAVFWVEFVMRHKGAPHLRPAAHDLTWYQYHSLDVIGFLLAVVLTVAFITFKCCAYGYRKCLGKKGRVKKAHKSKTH
Put plainly: Drug metabolism assessed as recombinant human C-terminal His-tagged UGT1A1-mediated estradiol-3-glucuronide formation at 200 uM after 15 to 60 mins by HPLC analysis in presence of UDPGA. Conditions: recombinant enzyme. The gist of the method:
as §1

The target in data set [5] is T2, UDP-glucuronosyltransferase 2A1. Put plainly: Drug metabolism assessed as recombinant human C-terminal His-tagged UGT2A1-mediated 17-epiestriol-17-glucuronide formation at 200 uM after 15 to 60 mins by HPLC analysis in presence of UDPGA. Conditions: recombinant enzyme. The gist of the method:
as §1

The results in this text go back to ChEMBL document CHEMBL3525985, “Regiospecificity and stereospecificity of human UDP-glucuronosyltransferases in the glucuronidation of estriol, 16-epiestriol, 17-epiestriol, and 13-epiestradiol” (Drug Metab Dispos, 2013).

SMILES strings stand for the structures.

The Km is the substrate concentration at which the rate is half of its maximum. A word on the Vmax: it is the rate approached at saturating substrate. With `C[C@]12CC[C@@H]3c4ccc(O)cc4CC[C@H]3[C@@H]1C[C@@H](O)[C@@H]2O` [ESTRIOL], in data set [1], the Km is 1120 µM and the Vmax was found to be 2095 pmol/min/mg.

Regarding `C[C@]12CC[C@@H]3c4ccc(O)cc4CC[C@H]3[C@@H]1C[C@H](O)[C@@H]2O` [EPIESTRIOL], the Drug metabolism is recorded as 0.5 pmol/min/mg in data set [2] and “metabolite_detected” in data set [3].

For the compound `C[C@]12CC[C@@H]3c4ccc(O)cc4CC[C@H]3[C@@H]1CC[C@@H]2O` [ESTRADIOL], in data set [4], the Drug metabolism entry is recorded as “metabolite_detected”.

Take `C[C@]12CC[C@@H]3c4ccc(O)cc4CC[C@H]3[C@@H]1C[C@@H](O)[C@H]2O`: the Drug metabolism result in data set [5] was “metabolite_detected”.
